Assay outcomes as filed in PubChem BioAssay.
hERG rescue = hERG rescue from dofetilide block, primary screen, cell-based, CHO-hERG, FluxOR thallium flux, dofetilide IC70; Voltage-gated inwardly rectifying potassium channel KCNH2 (Homo sapiens), Q12809; AID 1511, 2009; 0.51% of 310,000 active; activation (rescue from dofetilide block), less the hit threshold, % at 10 µM; dofetilide IC70 present;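 active = activation above the mean of controls blocked by dofetilide plus 5 SD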;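 also: thallium influx through hERG after potassium depolarization seen as dye fluorescence rise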
KCNK3 block = human KCNK3 channel inhibitors, primary screen, CHO cells, FluxOR thallium flux, B-score. Potassium channel subfamily K member 3 (Homo sapiens), O14649. FluxOR fluorescence; active compounds read low. B-score at 10 µM. 0.84% of 340,000 active;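 active = B-score under library mean minus 4 SD, starting fluorescence ratio at most library mean plus 5 SD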;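 also: more negative B-score means stronger inhibition of thallium flux through KCNK3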
Kir21 block = inhibitors of mouse Kir2.1 inward-rectifier potassium channel; HEK293-Kir2.1, FluxOR thallium flux fluorescence; active compounds read low; B-score at 10 µM; 0.85% of 310,000 active;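 active = fluorescence ratio B-score at or below minus 3 SD of library scores, with starting-brightness B-score within 2 SD, cut at about -4.2 in these data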;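 also: channel flux triggered by added potassium and thallium sulfate stimulus; B-score of peak minus minimum fluorescence over baseline after thallium stimulus; more negative B-score means stronger Kir2.1 block with less thallium influx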
KCNQ1 pot = potentiators or activators of KCNQ1 channel, primary screen, cell-based, thallium flux, high-throughput; Potassium voltage-gated channel subfamily KQT member 1 (Homo sapiens), P51787; CHO-K1 KCNQ1, thallium flux FluxOR fluorescence; active compounds read high; B-score at 10 µM; 0.35% of 310,000 active;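 active = fluorescence ratio B-score, a plate-corrected score, at least three library SD, with initial intensity B-score within 5 SD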
Target sequence (P51787 whole entry, looked up): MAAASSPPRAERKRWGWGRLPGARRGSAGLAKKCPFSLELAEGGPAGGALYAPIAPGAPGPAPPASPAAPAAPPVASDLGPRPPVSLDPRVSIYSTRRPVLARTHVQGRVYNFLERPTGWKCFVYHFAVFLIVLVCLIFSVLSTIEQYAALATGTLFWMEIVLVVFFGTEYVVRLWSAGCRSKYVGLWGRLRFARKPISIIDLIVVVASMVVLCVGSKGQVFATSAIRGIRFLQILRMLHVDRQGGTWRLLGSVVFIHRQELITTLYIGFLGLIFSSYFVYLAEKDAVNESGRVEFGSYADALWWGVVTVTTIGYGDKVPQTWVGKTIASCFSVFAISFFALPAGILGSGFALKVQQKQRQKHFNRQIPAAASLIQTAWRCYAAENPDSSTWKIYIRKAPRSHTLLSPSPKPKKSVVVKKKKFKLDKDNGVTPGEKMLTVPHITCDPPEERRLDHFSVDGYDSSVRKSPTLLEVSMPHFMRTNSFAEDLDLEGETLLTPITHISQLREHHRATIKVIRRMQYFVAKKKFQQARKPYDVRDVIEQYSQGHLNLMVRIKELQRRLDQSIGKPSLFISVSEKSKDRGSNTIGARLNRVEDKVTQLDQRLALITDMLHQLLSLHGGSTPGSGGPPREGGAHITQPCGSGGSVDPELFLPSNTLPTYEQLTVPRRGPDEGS
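Assay system: CHO-K1 cells stably expressing KCNQ1; Medium: assay buffer with matched DMSO; Also added: K+/Tl+ depolarizing stimulus; Dosing: single dose; Timing: dye 90 min, compound 20 min, room temperature; Measured by: kinetic FluxOR thallium fluorescence, 10-s 1-Hz baseline, 110-s post-stimulus read; Read-out: peak-minus-minimum fluorescence over initial fluorescence, negative-control normalized, B-scored.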
KCNK9 inh = KCNK9 potassium channel inhibitors, primary screen, HEK293 cells, thallium flux; 1.2% of 310,000 active; B-score at 10 µM; Potassium channel subfamily K member 9 (Homo sapiens), Q9NPC2; FluxOR thallium flux fluorescence; active compounds read low; AID 488922, 2010;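 active = ratio B-score over 3 SD below the library mean, with starting fluorescence within 5 SD of its mean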;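 also: negative B-score means less thallium flux so channel inhibition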
KCNQ1 inh = inhibitors of human KCNQ1 channel, primary screen, cell-based, thallium flux, high-throughput; Potassium voltage-gated channel subfamily KQT member 1 (Homo sapiens), P51787; CHO-K1 KCNQ1, FluxOR thallium flux fluorescence; active compounds read high; B-score at 10 µM; 1.3% of 310,000 active; AID 2642, 2010;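 active = compounds whose thallium flux B-score, printed positive for inhibition, exceeds three library SD while starting fluorescence stays within three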;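 also: channel opened by potassium depolarization with thallium stimulus after 20 min compound exposure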
KCNK9 inh conf = KCNK9 potassium channel inhibitors, confirmation, HEK293 cells, thallium flux, duplicate; shares compounds with KCNK9 inh; FluxOR thallium flux fluorescence; inhibition, % at 10 µM; 43% of 4,900 active; AID 492992, 2010;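 active = thallium signal inhibited by more than 5 SD of the compound-free buffer control wells, on both duplicate plates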;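 also: 0% = assay buffer control wells without compound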
Kir2-1 spec = mouse Kir2.1 channel inhibition, confirmation, selectivity assay for KCNK9 modulator project, cell-based, HEK293, thallium flux; shares compounds with KCNK9 inh; Kir2.1 cells, FluxOR thallium flux fluorescence; inhibition, % at 10 µM; 4% of 4,900 active; AID 492993, 2010;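 active = thallium signal drop more than 5 SD beyond the mean of the no-compound control wells, seen in both duplicate plates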;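 also: signal is fluorescence rise after thallium addition divided by baseline fluorescence; plate controls were assay buffer only for no effect and full block by chlorpromazine control for full effect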
KCNK9 uninduced = thallium flux in non-induced HEK293 cells, confirmation, counter-screen for KCNK9 inhibitor project, cell-based, second counter screen, non-induced KCNK9-HEK293; inhibition, % at 10 µM; 40% of 4,900 active; shares compounds with KCNK9 inh; AID 492997, 2010; FluxOR thallium flux;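 active = thallium signal drop beyond 5 SD of the untreated control mean, on both duplicate plates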;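 also: plate controls were buffer only IC0 wells for no effect and SID17386958 at its maximal inhibitory level for full effect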
Active calls of the source: *; i = inactive; . = no result shown. Shown are actives, neighbours in structure and some others; about 3.8% of the full set was active somewhere.

SMILES | hERG rescue | KCNK3 block | Kir21 block | KCNQ1 pot | KCNK9 inh | KCNQ1 inh | KCNK9 inh conf | Kir2-1 spec | KCNK9 uninduced
O=C(CSc1nncs1)N1CCN(S(=O)(=O)c2ccccc2)CC1 | -3 | i | -2.7 | i | i | i | . | . | .
COc1ccc(COC(=O)CCS(=O)(=O)c2ccc(C)cc2)cc1 | -13 | i | 1.9 | i | i | i | . | . | .
CC(=O)NNc1ncnc2ccccc12 | -2 | i | -0.23 | i | i | i | . | . | .
CC1(C)Cc2ccccc2C(/C(=N/O)C(N)=O)=N1 | -2 | i | 0.85 | i | i | i | . | . | .
CCc1nc(SCc2ccc(Cl)cc2)n[nH]1 | -7 | i | 0.14 | i | i | i | . | . | .
O=C(CCCSc1ccc(Cl)cc1)Nc1ccccc1O | -14 | i | 0.01 | i | i | 9* | i | i | i
Cc1ccc(Cn2c(C)nc3ccc([N+](=O)[O-])cc3c2=O)cc1 | -11 | i | -1.3 | i | i | i | . | . | .
CCC(C)(C)n1nnnc1C(c1cccc(C#N)c1)N1CCN(c2cccc(C)c2C)CC1 (configuration not stated) | -7 | -9.5* | 0.02 | i | -17* | i | 74%* | i | 38%*
CC(C)COc1ccc(C(=O)Nc2scc(-c3ccc(Cl)cc3Cl)c2C(N)=O)cc1 | -12 | i | -0.54 | i | i | i | i | i | i
COc1ccc(C(=O)C2CCCN(C(=O)/C=C/c3cnc[nH]3)C2)c(C)c1 (configuration not stated) | -10 | i | -0.52 | i | i | i | . | . | .
CCOc1cc(CN2CCN(c3cccc(C(F)(F)F)c3)CC2)ccc1OC | -4 | i | 2.9 | i | i | i | i | i | i
COC(=O)CCCC1=CC2=CC(=O)C(C)(OC(=O)c3ccco3)C(=O)C2=CO1 (configuration not stated) | -8 | . | -1.1 | i | i | i | . | . | .
CC(=O)Cn1nnc2sc3c(c2c1=O)CCC(C(C)(C)C)C3 (configuration not stated) | -9 | i | -0.53 | i | i | i | . | . | .
CCOc1cc(/C=N/NC(=O)CNc2cccc(C)c2)ccc1OC(=O)c1ccccc1 | -7 | i | -0.68 | i | i | i | . | . | .
CC(NC(=O)c1cc(-c2ccccc2)nc2ccccc12)C1CCCO1 (configuration not stated) | -9 | . | -0.6 | i | i | i | . | . | .
Cc1ccccc1C(=O)N[C@H](C(=O)Nc1ccc(Cl)c(Cl)c1)C(C)C | -8 | i | -1.3 | i | i | i | . | . | .
O=C1N=C(c2ccccc2)C(c2ccccc2)N1 (configuration not stated) | -11 | i | 0.72 | i | i | i | . | . | .
Cc1ccccc1C(=O)NC1CCN(CC(=O)Nc2ccc(Br)cc2)CC1 | -7 | i | -0.71 | i | i | i | . | . | .
COC(=O)[C@H]1[C@H](CCc2ccccc2)NC(=O)N(Cc2ccccc2)[C@@H]1C | -7 | i | 0.09 | i | i | i | . | . | .
Cc1noc(C)c1COc1cccc(C(=O)OC(C)C#N)c1 (configuration not stated) | -2 | i | -0.52 | i | i | i | . | . | .
C=CCNC(=S)NCC1COc2ccccc2O1 (configuration not stated) | -8 | i | -2.4 | i | i | i | . | . | .
C#CCOCCOCCOCCNc1nc(N2CCN(C(=O)[C@H](CCCCN)n3cc(C(N)CO)nn3)CC2)nc(N2CCN(C(=O)[C@H](CCC(=O)O)n3cc(C(N)[C@H](C)CC)nn3)CC2)n1 (some centres not stated) | -3 | . | -0.83 | i | i | i | . | . | .
CC1=CCC2C(=O)N(c3ccc(C)cc3)C(=O)C2C1 (configuration not stated) | -2 | i | -0.56 | i | i | i | . | . | .
COc1cccc(NC(=S)N/N=C2/CCCCc3ccccc32)c1 | -9 | i | -0.28 | 15* | i | i | i | i | i
CCOc1ccc(S(=O)(=O)NCCN2CCOCC2)c2ccccc12 | -4 | i | -1.7 | i | i | i | . | . | .
SMILES | hERG rescue | KCNK3 block | Kir21 block | KCNQ1 pot | KCNK9 inh | KCNQ1 inh | KCNK9 inh conf | Kir2-1 spec | KCNK9 uninduced
Cc1cc(C)cc(NC(=O)NCc2c(-c3ccccc3)noc2C)c1 | -10 | i | 0.15 | i | i | i | . | . | .
CCCOC1CCCN(Cc2nc(-c3cnccn3)no2)C1 (configuration not stated) | -17 | i | -0.1 | i | i | i | . | . | .
O=[N+]([O-])c1ccc(O)c(N=Cc2sc3ccccc3c2O)c1 | -18 | i | -0.1 | i | i | i | . | . | .
O=C(NNS(=O)(=O)c1ccc(Cl)cc1)c1cccs1 | -16 | i | 1.2 | i | i | i | . | . | .
C=CCn1c(C)c(C(C)=O)c(N2CCN(C(c3ccccc3)c3ccccc3)CC2)nc1=S | -24 | i | 3.6 | i | -8.1* | i | 37%* | i | i
CCOC(=O)c1c(NC(=O)CSc2nnc(C)c(=O)[nH]2)sc(C)c1-c1ccc(C)cc1 | -15 | i | 0.03 | i | i | i | i | i | i
O=C(CCl)Nc1c(C(=O)Nc2ccc3c(c2)OCCO3)oc2ccccc12 | -2 | i | 0.16 | i | i | i | . | . | .
Cc1ccccc1NC(=O)c1ccc2c(c1)OCCO2 | -4 | i | -2.5 | i | i | i | . | . | .
